Assay results of several laboratories.
Protocols differ between the studies behind these lines. pIC50: −log10 of the molar value.
Read-out: cell growth or viability

SMILES	cell line	assay	conditions	measurement	result
CCCCC(=O)Nc1ccc(-c2ccc3ncn(CC4CC4)c(=O)c3c2)cn1	NCI-H1975	CCK-8	72 h	pIC50	7.10
O=C(NCc1ccccc1)Nc1nc2cc(-c3ccc4ncn(Cc5ccccc5)c(=O)c4c3)ccc2s1	NCI-H1975	MTT	72 h	pIC50	< 4.70
CCCCn1cnc2ccc(-c3ccc(NC(=O)Nc4ccc(Cl)cc4)nc3)cc2c1=O	NCI-H1975	CCK-8	72 h	pIC50	5.59
Cc1ncsc1-c1ccc([C@H](C)NC(=O)[C@@H]2C[C@@H](O)CN2C(=O)[C@@H](NC(=O)CN2CCN(c3cc(-c4ccccc4O)nnc3N)CC2)C(C)(C)C)cc1	HCC515	ATP luminescence	7 days	pIC50	6.74
O=C(NCCc1ccccc1)Nc1nc2cc(-c3ccc4ncn(CCN5CCOCC5)c(=O)c4c3)ccc2s1	NCI-H1975	MTT	72 h	pIC50	5.49
Nc1ccn([C@@H]2O[C@H](CO)[C@@H](O)C2(F)F)c(=O)n1	HEK293	MTT	24 h	IC50	24.2 µg/mL
O=C(Nc1ccc(Cl)cc1)Nc1nc2cc(-c3ccc4ncn(CCN5CCOCC5)c(=O)c4c3)ccc2s1	NCI-H1975	MTT	72 h	pIC50	< 4.70
CCOc1ccc(Nc2c3c(nc4ccccc24)CCC3)cc1	HEK293	resazurin	72 h	pIC50	4.74
CCCn1cnc2ccc(-c3ccc(N4CCC(C)CC4=O)nc3)cc2c1=O (centres unmarked)	NCI-H1975	CCK-8	72 h	pIC50	< 5.00
CC(C)(C)c1cnc(CSc2cnc(NC(=O)C3CCN(C(=O)CCCCCCCN4Cc5cc6c(cc5C4)C(=O)N(C4CCC(=O)NC4=O)C6=O)CC3)s2)o1 (centres unmarked)	A673	MTT	–	pIC50	7.12
CCCCn1cnc2ccc(-c3ccc(NC(=O)Nc4ccc(C(F)(F)F)cc4)nc3)cc2c1=O	NCI-H1975	CCK-8	72 h	pIC50	5.16
Cc1cnc(Nc2ccc(OCCN3CCCC3)cc2)nc1Nc1cccc(S(=O)(=O)NC(C)(C)C)c1	SET-2	CCK-8	–	pIC50	6.00
Cc1ncsc1-c1ccc(CNC(=O)[C@@H]2C[C@@H](O)CN2C(=O)[C@@H](NC(=O)C2(F)CC2)C(C)(C)C)c(OCCOc2ccc(CN3CCN(c4cc(-c5ccccc5O)nnc4N)CC3)cc2)c1	HCC515	ATP luminescence	7 days	pIC50	6.58
c1ccc(Oc2ccc(Nc3c4c(nc5ccccc35)CCC4)cc2)cc1	HEK293	resazurin	72 h	pIC50	4.95
O=C(Nc1ccc(Cl)cc1)Nc1nc2cc(-c3ccc4ncn(Cc5ccccc5)c(=O)c4c3)ccc2s1	NCI-H1975	MTT	72 h	pIC50	< 4.70
CCCCCC(=O)Nc1ccc(-c2ccc3ncn(CCC)c(=O)c3c2)cn1	NCI-H1975	CCK-8	72 h	pIC50	7.13
O=C(Nc1ccc(F)cc1)Nc1nc2cc(-c3ccc4ncn(CC(=O)N5CCOCC5)c(=O)c4c3)ccc2s1	NCI-H1975	MTT	72 h	pIC50	< 4.70
COc1cccc2c1C(=O)c1c(O)c3c(c(O)c1C2=O)C[C@@](O)(C(=O)CO)C[C@@H]3O[C@H]1C[C@H](N)[C@H](O)[C@H](C)O1	Pfeiffer	–	96 h	pIC50	7.04
CCCn1cnc2ccc(-c3ccc(NC(=O)CNCC)nc3)cc2c1=O	NCI-H1975	CCK-8	72 h	pIC50	5.06
CN(C)CCn1cnc2ccc(-c3ccc4sc(NC(=O)Nc5ccc(F)cc5)nc4c3)cc2c1=O	NCI-H1975	MTT	72 h	pIC50	5.86
